Our source for the Ratio values is ChEMBL document CHEMBL3351998, “Discovery of potent and specific dihydroisoxazole inhibitors of human transglutaminase 2” (J Med Chem, 2014).

Assay [1] concerns the target T1, Protein-glutamine gamma-glutamyltransferase (Homo sapiens) (UniProt P21980).
T1 sequence (whole entry): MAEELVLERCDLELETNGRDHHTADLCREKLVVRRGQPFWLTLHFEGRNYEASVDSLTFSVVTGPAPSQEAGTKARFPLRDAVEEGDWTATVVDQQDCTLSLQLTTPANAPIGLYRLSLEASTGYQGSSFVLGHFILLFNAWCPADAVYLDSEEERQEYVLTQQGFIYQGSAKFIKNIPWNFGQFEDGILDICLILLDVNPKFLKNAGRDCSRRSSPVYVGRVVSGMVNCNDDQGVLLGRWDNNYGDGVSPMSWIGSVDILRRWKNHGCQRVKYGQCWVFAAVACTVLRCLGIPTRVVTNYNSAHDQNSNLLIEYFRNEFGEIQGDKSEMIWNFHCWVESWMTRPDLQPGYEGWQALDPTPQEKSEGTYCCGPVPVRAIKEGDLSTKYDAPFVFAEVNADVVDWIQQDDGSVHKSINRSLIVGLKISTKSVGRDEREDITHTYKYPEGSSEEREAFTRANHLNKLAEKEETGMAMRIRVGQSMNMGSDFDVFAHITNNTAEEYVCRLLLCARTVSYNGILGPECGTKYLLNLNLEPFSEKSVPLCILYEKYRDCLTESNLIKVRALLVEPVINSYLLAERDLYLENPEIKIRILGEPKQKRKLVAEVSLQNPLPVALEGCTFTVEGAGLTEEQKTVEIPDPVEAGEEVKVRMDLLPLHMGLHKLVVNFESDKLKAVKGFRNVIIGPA
Description: Inhibition of human transglutaminase 2 using ((benzyloxy)carbony l)-L-glutaminylglycine peptide substrate assessed as Kinh/Ki ratio by GDH coupled assay. Summed up:
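Human TG2 (V224G variant) or codon-optimized murine TG2, E. coli-expressed, final ~0.34 and 0.22 μM respectively. Buffer: 200 mM MOPS pH 7.2, 5 mM CaCl2, 10 mM α-ketoglutarate, 300 μM NADH, 36 U/mL bovine GDH. Z-Gln-Gly at 10/20 mM. Inhibitors typically at 100/33.3/11.1/3.7 μM, 1% DMSO, added after ≥5 min pre-equilibration. A340 progress curves fitted to exponential decay; kinh/Ki from irreversible inhibition model.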

For assay [2], the target named is T2, Protein-glutamine gamma-glutamyltransferase K (Homo sapiens) (UniProt P22735).
T2 sequence (whole entry): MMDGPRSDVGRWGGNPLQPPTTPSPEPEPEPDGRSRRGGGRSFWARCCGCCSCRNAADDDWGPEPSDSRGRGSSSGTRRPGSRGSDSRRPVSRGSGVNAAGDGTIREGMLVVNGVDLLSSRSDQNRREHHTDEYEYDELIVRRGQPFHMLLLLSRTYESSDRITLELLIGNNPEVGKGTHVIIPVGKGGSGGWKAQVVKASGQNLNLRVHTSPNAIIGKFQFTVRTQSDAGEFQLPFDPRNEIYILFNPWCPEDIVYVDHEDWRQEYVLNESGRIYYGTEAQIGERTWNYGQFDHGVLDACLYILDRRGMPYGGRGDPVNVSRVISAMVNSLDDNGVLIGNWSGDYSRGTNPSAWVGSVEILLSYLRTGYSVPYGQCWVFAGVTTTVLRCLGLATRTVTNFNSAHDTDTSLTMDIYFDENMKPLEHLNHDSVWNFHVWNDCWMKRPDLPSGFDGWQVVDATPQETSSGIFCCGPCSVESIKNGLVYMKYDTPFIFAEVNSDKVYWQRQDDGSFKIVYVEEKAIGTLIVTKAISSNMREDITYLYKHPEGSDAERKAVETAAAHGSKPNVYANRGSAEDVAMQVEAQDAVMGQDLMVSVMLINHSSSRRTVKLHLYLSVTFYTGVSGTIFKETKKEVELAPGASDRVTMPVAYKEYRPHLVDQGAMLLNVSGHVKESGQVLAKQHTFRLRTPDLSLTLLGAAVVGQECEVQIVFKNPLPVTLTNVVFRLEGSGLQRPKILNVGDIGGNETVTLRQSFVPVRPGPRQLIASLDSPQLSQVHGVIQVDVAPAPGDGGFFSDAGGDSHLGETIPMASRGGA
The assay can be described thus: Inhibition of human transglutaminase 1 using ((benzyloxy)carbonyl)-L-glutaminyl-L-serine peptide substrate assessed as Kinh/Ki ratio by GDH coupled assay. Summed up:
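Recombinant His-tagged human TG1 from E. coli Rosetta 2 pLysS, final ~0.37 μM, in 200 mM MOPS pH 7.2, 5 mM CaCl2, 10 mM α-ketoglutarate, 300 μM NADH, 36 U/mL GDH. Z-Gln-Ser at 20/40 mM. Inhibitors typically at 100/33.3/11.1/3.7 μM (1% DMSO), added after ≥5 min enzyme pre-equilibration. NADH loss read at 340 nm; progress curves fitted to exponential decay, kinh/Ki from irreversible model.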

Calls of active or inactive are those of the source. No cut-off for these calls is given here.

Turning to `O=C(NC[C@@H]1CC(Br)=NO1)[C@@H]1CCCN1C(=O)OCc1ccncc1`, the results for the Ratio in assay [1] and in assay [2] were 2.6 and 10.8, respectively.
Consider `O=C(NC[C@@H]1CC(Br)=NO1)[C@@H]1C[C@@H](c2c[nH]c3ccc(F)cc23)CN1C(=O)OCc1cnc2ccccc2c1`, for which the Ratio was 18.4 in assay [1] and 48 in assay [2].
Regarding `O=C(NC[C@@H]1CC(Br)=NO1)[C@@H]1C[C@H](c2ccccc2)CN1C(=O)OCc1cnc2ccccc2c1`, the results for the Ratio in assay [1] and in assay [2] were 17.7 and 17.2, respectively.
For the compound `COc1cccc(COC(=O)N2CCC[C@H]2C(=O)NC[C@@H]2CC(Br)=NO2)c1OC`, the Ratio entry in assay [1] was “inactive”. The Ratio in assay [2] was determined as 1.7.
As to `O=C(NC[C@@H]1CC(Br)=NO1)[C@@H]1CCCN1C(=O)OCc1cccc(OCc2ccccc2)c1`, the Ratio amounted to 4.8 in assay [1] and 3.9 in assay [2].
`O=C(NC[C@@H]1CC(Br)=NO1)[C@@H]1CCN1C(=O)OCc1cnc2ccccc2c1`: the values for the Ratio in assay [1] and in assay [2] were 14.4 and 13.6, respectively.
On to `C[C@H](OC(=O)N1CCC[C@@H]1C(=O)NC[C@@H]1CC(Br)=NO1)c1cnc2ccccc2c1`, for which the Ratio in assay [1] came out at 3.7; in assay [2], 8.7.
Regarding `N[C@@H]1C[C@@H](C(=O)NC[C@@H]2CC(Br)=NO2)N(C(=O)OCc2cnc3ccccc3c2)C1`, the results for the Ratio in assay [1] and in assay [2] were 2.6 and 3.1, respectively.
Turning to `O=C(N[C@@H]1C[C@@H](C(=O)NC[C@@H]2CC(Br)=NO2)N(C(=O)OCc2cnc3ccccc3c2)C1)c1ccccc1O`, the Ratio in assay [1] and in assay [2] was 37.1 each time.
Consider `O=C(NC[C@@H]1CC(Br)=NO1)[C@@H]1C[C@@H](Cc2ccccc2)CN1C(=O)OCc1cnc2ccccc2c1`, for which the Ratio in assay [1] was determined as 10.2; in assay [2], 23.1.
For `O=C(NC[C@@H]1CC(Br)=NO1)[C@@H]1CCCN1C(=O)OCc1cccnc1` the same measures were 4.6 and 4.3.
With `O=C(NC[C@@H]1CC(Br)=NO1)[C@@H]1C[C@@H](c2ccccc2O)CN1C(=O)OCc1cnc2ccccc2c1`, the Ratio in assay [1] was 33.8; in assay [2], 29.5.
For `O=C(NC[C@@H]1CC(Br)=NO1)[C@@H]1C=C(c2ccccc2)CN1C(=O)OCc1cnc2ccccc2c1`, the Ratio in assay [1] came to 11.1; in assay [2], 18.9.
For `O=C(NC[C@@H]1CC(Br)=NO1)[C@@H]1C[C@@H](NC(=O)C2(C(=O)O)CCC2)CN1C(=O)OCc1cnc2ccccc2c1`, the figures for the Ratio in assay [1] and in assay [2] were 14.8 and 11.6, respectively.
Take `CO[C@@H]1C[C@@H](C(=O)NC[C@@H]2CC(Br)=NO2)N(C(=O)OCc2cnc3ccccc3c2)C1`: the results for the Ratio in assay [1] and in assay [2] were 10.4 and 7.7, respectively.
Consider `O=C(NC[C@@H]1CC(Br)=NO1)[C@@H]1CCCN1C(=O)OCc1nc2ccccc2[nH]1`, for which the Ratio entry in assay [1] and in assay [2] was “inactive” throughout.
With `O=C(NC[C@@H]1CC(Br)=NO1)[C@@H]1CCCN1C(=O)OCc1ccccc1`, the Ratio came to 4.1 in assay [1] and 4.5 in assay [2].
In the case of `O=C(NC[C@@H]1CC(Br)=NO1)[C@@H]1CCCCN1C(=O)OCc1cnc2ccccc2c1`, the Ratio in assay [1] is 12; in assay [2], 22.2.
For `O=C(NC[C@@H]1CC(Br)=NO1)[C@@H]1C[C@@H](F)CN1C(=O)OCc1cnc2ccccc2c1`, the Ratio in assay [1] turned out to be 7.3; in assay [2], 6.7.
`O=C(NC[C@@H]1CC(Br)=NO1)[C@@H]1C[C@@H](c2ccc(Cl)cc2)CN1C(=O)OCc1cnc2ccccc2c1`: the values for the Ratio in assay [1] and in assay [2] were 12 and 15.4, respectively.
For `O=C(NC[C@@H]1CC(Br)=NO1)[C@@H]1C[C@@H](c2cccc(O)c2)CN1C(=O)OCc1cnc2ccccc2c1` the same measures were 52.2 and 38.7.
In the case of `C[C@@]1(C(=O)NC[C@@H]2CC(Br)=NO2)CCCN1C(=O)OCc1cnc2ccccc2c1`, the values for the Ratio in assay [1] and in assay [2] were 2 and 2.4, respectively.
In the case of `O=C(NC[C@@H]1CC(Br)=NO1)[C@@H]1CCCN1C(=O)OCc1cccc(F)c1`, the Ratio in assay [1] is 3.9; in assay [2] it was 5.6.
`O=C(NC[C@@H]1CC(Br)=NO1)[C@@H]1CCCN1C(=O)OCc1ccnc2ccccc12`: the Ratio turned out to be 2 in assay [1] and 12 in assay [2].
On the same counts, the results for `C[C@H](OC(=O)N1CCC[C@H]1C(=O)NC[C@@H]1CC(Br)=NO1)c1ccc2ccccc2c1` are 9 and 11.5.
On to `O=C(NC[C@@H]1CC(Br)=NO1)[C@@H]1CCN(C(=O)OCc2cnc3ccccc3c2)C1`, for which the Ratio in assay [1] was determined as 8.8; in assay [2], 25.8.
For `CC(C)(C)OC(=O)N1CCC[C@H]1C(=O)NC[C@@H]1CC(Br)=NO1`, the figures for the Ratio in assay [1] and in assay [2] were 2.5 and 2.3, respectively.
Consider `C#CCO[C@@H]1C[C@@H](C(=O)NC[C@@H]2CC(Br)=NO2)N(C(=O)OCc2cnc3ccccc3c2)C1`, for which the Ratio came out at 10.1 in assay [1] and 7.1 in assay [2].
In the case of `C[C@H](OC(=O)N1CCC[C@@H]1C(=O)NC[C@@H]1CC(Br)=NO1)c1ccc2ccccc2c1`, the values for the Ratio in assay [1] and in assay [2] were 2.9 and 5.1, respectively.
Take `O=C(NC[C@@H]1CC(Br)=NO1)[C@@H]1CCCN1C(=O)OCc1cnc2ccccc2n1`: the Ratio in assay [1] was determined as 1.6; in assay [2] it was 15.4.
For the compound `O=C(N[C@@H]1C[C@@H](C(=O)NC[C@@H]2CC(Br)=NO2)N(C(=O)OCc2cnc3ccccc3c2)C1)c1cnccn1`, the Ratio in assay [1] came to 15.7; in assay [2], 12.
For `C#Cc1ccc(COC(=O)N2CCC[C@H]2C(=O)NC[C@@H]2CC(Br)=NO2)cc1` the same measures were 6.4 and 7.6.
For `O=C(NC[C@@H]1CC(Br)=NO1)[C@@H]1CCCN1C(=O)OCc1ccccn1`, the Ratio in assay [1] worked out at 1.2; in assay [2], 1.6.
In the case of `O=C(C[C@@H]1CCCN1C(=O)OCc1cnc2ccccc2c1)NC[C@@H]1CC(Br)=NO1`, the Ratio in assay [1] and in assay [2] was 1.3 throughout.
`Cn1c(COC(=O)N2CCC[C@H]2C(=O)NC[C@@H]2CC(Br)=NO2)nc2ccccc21`: the Ratio entry in assay [1] was “inactive”. Moreover, the Ratio in assay [2] is 0.85.
In the case of `O=C(NC[C@@H]1CC(Br)=NO1)[C@@H]1C[C@@H](c2cccc(Cl)c2)CN1C(=O)OCc1cnc2ccccc2c1`, the results for the Ratio in assay [1] and in assay [2] were 25.3 and 41.7, respectively.
As for `C#CCOC(=O)N1CCC[C@H]1C(=O)NC[C@@H]1CC(Br)=NO1`, the Ratio in assay [1] was 2.4; in assay [2], 0.7.
As to `O=C(N[C@@H]1C[C@@H](C(=O)NC[C@@H]2CC(Br)=NO2)N(C(=O)OCc2cnc3ccccc3c2)C1)c1ccccc1`, the Ratio in assay [1] came out at 25.8; in assay [2], 24.6.
In the case of `O=C(N[C@@H]1C[C@@H](C(=O)NC[C@@H]2CC(Br)=NO2)N(C(=O)OCc2cnc3ccccc3c2)C1)c1cccc(O)c1`, the Ratio in assay [1] worked out at 36.2; in assay [2], 18.1.
